Each structure is given as a SMILES string. Calls of active or inactive are those of the source. No cut-off for these calls is given here.

The test system of data set [1] is K562. The experiment in a line: Cytotoxicity against human K562 cells cocultured with human PBMC cells assessed as inhibition of cell proliferation at 100 nM incubated with PBMC cells for 18 hrs followed by co-incubation with K562 cells for 4 hrs by SYTOX blue staining based flow cytometric analysis. It is filed as functional. In a few lines:
(§1)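 Effector cells are freshly Ficoll-isolated human PBMCs, 4 × 10^5 per well, pretreated 18 h with compound or 0.1% DMSO. CFSE-labelled K562 or MEC1 targets, 1 × 10^4 per well, are then added at 40:1 effector:target ratio and co-incubated 4 h at 37 °C. Dead targets are CFSE+/Sytox blue+ by flow cytometry. Results are relative to vehicle. Duplicates; three (MEC1) or four (K562) independent experiments. One-way ANOVA with Dunnett.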

Data set [2] has as its system PBMC. The experiment in a line: Immunostimulatory activity in human PBMC cells assessed as increase in IL-1beta production at 2 uM incubated for 18 hrs by flow cytometry analysis. Type of data set: functional, cell-based. In outline: (§2)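 Human PBMCs from healthy donors, 1 × 10^6 cells/mL in RPMI 1640 with 10% FBS, treated with 2 μM compound or 0.1% DMSO, without or with LPS 10 ng/mL, for 18 h at 37 °C. Supernatant cytokines quantified by cytometric bead array (human inflammatory panel) on a flow cytometer against recombinant standards. Four independent donors. Repeated-measures one-way ANOVA with Dunnett.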
In general terms: In flow cytometry, cells or beads pass a laser one at a time.

The test system of data set [3] is Mus musculus. The experiment in a line: Immuno-adjuvant activity in NIH/OlaHsd mouse assessed as increase in ovalbumin specific […] associated IgG2a production in sera at 0.30 micromol administered subcutaneously on day 1 and as booster dose on day 21 with ovalbumin loaded neutral liposomes and measured 1 week post booster dose by ELISA. It is filed as functional, organism-based. To be noted: dose 0.3 µmol, time 28.0 day. In a few lines:
(§3)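 Groups of 5 female NIH/OlaHsd mice, 2.0–2.5 months old, immunized with ovalbumin-loaded neutral liposomes (10 μg ovalbumin per dose) containing 0.30 μmol adjuvant per dose, plus one booster dose. Serum ovalbumin-specific IgG, IgG1 and IgG2a measured 1 week after the booster. Mean ± SEM of 5 mice.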

For data set [4], the system named is MEC1. The experiment in a line: Cytotoxicity against human MEC-1 cells cocultured with human PBMC cells assessed as inhibition of cell proliferation at 1 uM incubated with PBMC cells for 18 hrs followed by co-incubation with MEC-1 cells for 4 hrs by SYTOX blue staining based flow cytometric analysis. It is filed as functional. In a few lines: as §1
Data set [5] concerns Mus musculus. Description: Immuno-adjuvant activity in NIH/OlaHsd mouse assessed as increase in ovalbumin specific […] associated IgG1 production in sera at 0.30 micromol administered subcutaneously on day 1 and as booster dose on day 21 with ovalbumin loaded neutral liposomes and measured 1 week post booster dose by ELISA. The following applies: dose 0.3 µmol, time 28.0 day. It is filed as functional, organism-based. In a few lines:
as §3
(In general: An ELISA detects its analyte on a solid surface through an enzyme-linked reagent.)

The nature of data set [6]: Cytotoxicity against HEK-Blue hNOD2 cells assessed as reduction in metabolic activity at 20 uM incubated for 18 hrs by MTS assay. Type of data set: toxicity, cell-based. The following applies: human, hek-blue hnod2, 18 h. In a few lines:
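HEK-Blue NOD2 cells, 40 000 per well, exposed to 20 μM compound or 0.1% DMSO for 18 h at 37 °C, 5% CO2. Metabolic activity measured by MTS (CellTiter 96 AQueous One) reagent. Duplicates, two independent biological replicates.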
Background: Tetrazolium assays rely on reduction of a dye to a coloured formazan, in cell work by metabolically active cells.

The subject of data set [7] is K562. Description: Cytotoxicity against human K562 cells cocultured with human PBMC cells assessed as inhibition of cell proliferation at 10 uM incubated with PBMC cells for 18 hrs followed by co-incubation with K562 cells for 4 hrs by SYTOX blue staining based flow cytometric analysis. Type of data set: functional. In outline: as §1
Data set [8] concerns Mus musculus. The experiment in a line: Immuno-adjuvant activity in NIH/OlaHsd mouse assessed as increase in ovalbumin specific IgG production in sera at 0.15 micromol administered subcutaneously on day 1 and as booster dose on day 21 and 28 with ovalbumin loaded liposomes by ELISA. It is filed as functional, organism-based. The following applies: dose 0.15 µmol, time 28.0 day. In a few lines: (§4)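 Groups of 5 female NIH/OlaHsd mice, 2.0–2.5 months old, immunized with ovalbumin-loaded liposomes (10 μg ovalbumin per dose) containing 0.15 μmol adjuvant per dose. Liposomes were neutral (PC–cholesterol 7:5), anionic (PC–cholesterol–dicetylphosphate 7:5:1) or mannosylated (PC–cholesterol–mannose-PEG-PA 7:5:0.5). Serum ovalbumin-specific IgG, IgG1 and IgG2a measured 1 week after the second booster. Mean ± SEM.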

Data set [9] deals with MEC1. Description: Cytotoxicity against human MEC-1 cells cocultured with human PBMC cells assessed as inhibition of cell proliferation at 10 uM incubated with PBMC cells for 18 hrs followed by co-incubation with MEC-1 cells for 4 hrs by SYTOX blue staining based flow cytometric analysis. Type of data set: functional. In a few lines: as §1
Data set [10] deals with K562. Description: Cytotoxicity against human K562 cells cocultured with human PBMC cells assessed as inhibition of cell proliferation at 1 uM incubated with PBMC cells for 18 hrs followed by co-incubation with K562 cells for 4 hrs by SYTOX blue staining based flow cytometric analysis. Type of data set: functional. In outline: as §1
The subject of data set [11] is PBMC. Description: Immunostimulatory activity in human PBMC cells assessed as increase in TNF-alpha production at 2 uM incubated for 18 hrs by flow cytometry analysis. Type of data set: functional, cell-based. In a few lines: as §2
The subject of data set [12] is PBMC. Description: Immunostimulatory activity in human PBMC cells assessed as increase in LPS-induced IL-8 production at 2 uM incubated for 18 hrs by flow cytometry analysis. Type of data set: functional, cell-based. In outline: as §2
The subject of the next data set is BMDC. Description: Induction of mouse BMDC-mediated ovalbumin specific CD4+ T cell activation assessed as increase in CD25 expression at 10 uM incubated for 72 hrs by CFSE staining based flow cytometric analysis. It is filed as functional. In outline: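 BMDCs from C57BL/6 mouse tibia (7 days in GM-CSF 20 ng/mL, >90% CD11c+) pulsed 18 h with compound (1 or 10 μM) plus ovalbumin 50 μg/mL, then washed. They were cocultured 72 h with CFSE-labelled naive OT-II CD4+ T cells. CD25+/CFSE-low fraction of live Thy1.2+CD4+ cells read by flow cytometry; supernatant cytokines also measured. Duplicates of two independent experiments.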

In data set [13] the test system is MEC1. Description: Cytotoxicity against human MEC-1 cells cocultured with human PBMC cells assessed as inhibition of cell proliferation at 100 nM incubated with PBMC cells for 18 hrs followed by co-incubation with MEC-1 cells for 4 hrs by SYTOX blue staining based flow cytometric analysis. It is filed as functional. In outline:
as §1

Data set [14] has as its system PBMC. The experiment in a line: Immunostimulatory activity in human PBMC cells assessed as increase in IL-6 production at 2 uM incubated for 18 hrs by flow cytometry analysis. It is filed as functional, cell-based. In a few lines: as §2
Data set [15] has as its system PBMC. Description: Immunostimulatory activity in human PBMC cells assessed as increase in LPS-induced IL-1beta production at 2 uM incubated for 18 hrs by flow cytometry analysis. Type of data set: functional, cell-based. In a few lines:
as §2

Data set [16] concerns Mus musculus. Description: Immuno-adjuvant activity in NIH/OlaHsd mouse assessed as increase in ovalbumin specific […] associated IgG2a production in sera at 0.15 micromol administered subcutaneously on day 1 and as booster dose on day 21 and 28 with ovalbumin loaded liposomes by ELISA. It is filed as functional, organism-based. The following applies: dose 0.15 µmol, time 28.0 day. In a few lines:
as §4

Data set [17] has as its system PBMC. The experiment in a line: Immunostimulatory activity in human PBMC cells assessed as increase in LPS-induced TNF-alpha production at 2 uM incubated for 18 hrs by flow cytometry analysis. It is filed as functional, cell-based. In a few lines:
as §2

The subject of data set [18] is PBMC. The experiment in a line: Immunostimulatory activity in human PBMC cells assessed as increase in LPS-induced IL-6 production at 2 uM incubated for 18 hrs by flow cytometry analysis. Type of data set: functional, cell-based. In a few lines:
as §2

Data set [19] deals with PBMC. The experiment in a line: Immunostimulatory activity in human PBMC cells assessed as increase in IL-8 production at 2 uM incubated for 18 hrs by flow cytometry analysis. Type of data set: functional, cell-based. In a few lines: as §2

For `CCCCCCCCCCCCCCCCCC(=O)Oc1ccc(/C=C/C(=O)NCC(=O)N[C@H](C(=O)N[C@H](CCC(=O)OCC)C(=O)OCC)C(C)C)cc1OC`, the result in the data set with K562 [1], in the data set on PBMC [2], in the data set on MEC1 [4], with PBMC [11], in the data set on MEC1 [13] and in the data set on PBMC [14] was inactive. The outcome with PBMC [19] was inactive. Besides, the result with Mus musculus [3], in the data set on Mus musculus [5], with K562 [7], with Mus musculus [8], in the data set with MEC1 [9] and in the data set on K562 [10] was Active. Moreover, the result in the data set on PBMC [12], in the data set with BMDC, in the data set on PBMC [15], in the data set with Mus musculus [16], in the data set on PBMC [17] and in the data set with PBMC [18] was Active. In addition, the Activity result in [6] is given as “Non-Toxic”.

These data come from ChEMBL document CHEMBL5038594, “Structural Fine-Tuning of Desmuramylpeptide NOD2 Agonists Defines Their In Vivo Adjuvant Activity” (J Med Chem, 2021).
